Measurements from ChEMBL document CHEMBL4334447, “Discovery of 4-Aminoquinoline-3-carboxamide Derivatives as Potent Reversible Bruton's Tyrosine Kinase Inhibitors for the Treatment of Rheumatoid Arthritis” (J Med Chem, 2019).
≈ marks a conversion by molar mass, not a printed value.

What was measured:
[1] = molecular target: T1, Tyrosine-protein kinase BTK (Homo sapiens, UniProt Q06187); assay: Reversible inhibition of sodium orthovanadate-stimulated BTK autophosphorylation at Tyr223 residues in human Ramos cells preincubated for 2 hrs followed by sodium orthovanadate addition and measured after 15 mins by Western blot analysis; assay type: cell-based
[2] = Kinetic aqueous solubility of the compound in pH 7.4 phosphate buffered saline incubated for 24 hrs under shaking condition by HPLC analysis; assay type: physicochemical; details: read-out: Kinetic_solubility
Summary of the method: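 Dry powder shaken 24 h at 25 °C in 0.1 M phosphate buffer, pH 7.4, then filtered through a 0.45 µm membrane. Concentration determined by HPLC against a standard of the compound in DMSO. Mean of three separate assays in triplicate.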

[3] = molecular target: T1, Tyrosine-protein kinase BTK; assay: Reversible inhibition of FAM-labeled peptide binding to full-length human N-terminal GST-tagged BTK (2 to 659 residues) expressed in baculovirus infected Sf21 insect cells at preincubated for 10 mins followed by FAM-labeled peptide addition and measured by off-chip mobility shift assay
[4] = molecular target: Epidermal growth factor receptor (Homo sapiens, UniProt P00533); assay: Inhibition of recombinant human GST-tagged EGFR cytoplasmic domain (668 to 1210 residues) expressed in baculovirus expression system using Z'-lyte-labelled tyr-4 peptide as substrate measured after 1 hr by FRET assay
Summary of the method: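 Z'-LYTE kinase assay. Compounds tested as 3-fold serial dilutions in aqueous solution containing 4% DMSO. Fluorescence read at 400 nm excitation and 445/520 nm emission. IC50 is the mean of ≥3 assays in triplicate.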

[5] = molecular target: T2, Tyrosine-protein kinase Tec (Homo sapiens, UniProt P42680); assay: Inhibition of recombinant human N-terminal GST-fused TEC catalytic domain (359 to 631 residues) expressed in baculovirus expression system using biotin-labelled STK/TK as substrate measured after 1 hr by HTRF assay
T2 sequence (P42680 whole entry): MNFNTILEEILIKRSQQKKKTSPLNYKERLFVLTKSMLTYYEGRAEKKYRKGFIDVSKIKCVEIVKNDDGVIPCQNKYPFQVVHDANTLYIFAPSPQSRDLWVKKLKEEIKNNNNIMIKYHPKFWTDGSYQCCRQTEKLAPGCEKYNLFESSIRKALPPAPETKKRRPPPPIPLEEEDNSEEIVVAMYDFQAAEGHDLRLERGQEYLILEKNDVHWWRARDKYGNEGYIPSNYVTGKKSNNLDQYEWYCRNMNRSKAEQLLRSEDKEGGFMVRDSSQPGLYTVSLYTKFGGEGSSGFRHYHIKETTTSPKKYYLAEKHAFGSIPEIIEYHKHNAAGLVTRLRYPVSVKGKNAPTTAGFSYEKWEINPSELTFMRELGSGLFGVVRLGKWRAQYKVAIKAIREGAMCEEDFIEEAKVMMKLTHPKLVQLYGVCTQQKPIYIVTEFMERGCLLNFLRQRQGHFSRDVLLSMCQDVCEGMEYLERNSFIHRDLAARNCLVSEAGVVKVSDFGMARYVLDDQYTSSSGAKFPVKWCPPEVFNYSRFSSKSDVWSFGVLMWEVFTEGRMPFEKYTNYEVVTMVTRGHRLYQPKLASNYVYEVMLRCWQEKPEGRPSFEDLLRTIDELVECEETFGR
Summary of the method: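 HTRF KinEase format: TEC kinase and substrate mixed with serial compound concentrations at rt, then ATP added to start. Stopped after 1 h with EDTA detection solution containing europium anti-phosphotyrosine antibody and streptavidin-XL665. Read after a further 1 h at rt. Mean of ≥3 assays in triplicate.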

[6] = molecular target: T3, Tyrosine-protein kinase ITK/TSK (Homo sapiens, UniProt Q08881); assay: Inhibition of recombinant human ITK (352 to 617 residues) using myelin basic protein as substrate measured after 40 mins in presence of [gamma33P]ATP by scintillation counting analysis
T3 sequence (Q08881 whole entry): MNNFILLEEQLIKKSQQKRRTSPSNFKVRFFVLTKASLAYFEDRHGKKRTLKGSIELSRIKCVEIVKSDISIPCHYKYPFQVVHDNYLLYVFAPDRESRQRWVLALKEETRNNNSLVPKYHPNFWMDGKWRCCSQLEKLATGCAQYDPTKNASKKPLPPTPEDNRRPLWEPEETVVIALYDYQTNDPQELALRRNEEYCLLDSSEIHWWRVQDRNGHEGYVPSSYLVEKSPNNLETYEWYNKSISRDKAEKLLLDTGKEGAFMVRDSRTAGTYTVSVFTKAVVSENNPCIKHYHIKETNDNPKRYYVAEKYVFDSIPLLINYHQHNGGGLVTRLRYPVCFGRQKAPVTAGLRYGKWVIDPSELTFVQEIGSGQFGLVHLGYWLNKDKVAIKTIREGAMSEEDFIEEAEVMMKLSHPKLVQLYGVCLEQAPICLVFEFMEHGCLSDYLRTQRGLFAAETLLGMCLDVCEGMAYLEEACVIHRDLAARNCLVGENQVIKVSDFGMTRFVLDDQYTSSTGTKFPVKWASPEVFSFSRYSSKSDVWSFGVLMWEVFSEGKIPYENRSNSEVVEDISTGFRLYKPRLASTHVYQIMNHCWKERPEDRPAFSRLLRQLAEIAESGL

[7] = Inhibition of recombinant mouse full-length BLK V421E mutant using poly(Glu, Tyr) 4:1 as substrate measured after 40 mins in presence of [gamma33P]ATP by scintillation counting analysis
Summary of the method: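 Radiometric assay with BLK in 50 mM Tris pH 7.5, 0.1 mM EGTA, 0.1 mM Na3VO4, 0.1% mercaptoethanol, 0.1 mg/mL poly(Glu,Tyr) 4:1, 10 mM Mg acetate and [γ-33P]-ATP. Started with Mg/ATP at room temperature; 40 min. Stopped with 0.5% phosphoric acid, filtermat-spotted, washed, scintillation counted. Mean of ≥3 assays in triplicate.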

[8] = molecular target: Proto-oncogene tyrosine-protein kinase Src (Homo sapiens, UniProt P12931); assay: Inhibition of recombinant full-length human SRC using KVEKIGEGTYGVVYK as substrate measured after 40 mins in presence of [gamma33P]ATP by scintillation counting analysis
Summary of the method: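 Started with Mg/ATP at room temperature; 40 min incubation. Stopped with 0.5% phosphoric acid, filtermat-spotted, washed, scintillation counted. Mean of ≥3 assays in triplicate.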

[9] = molecular target: Tyrosine-protein kinase Fyn (Homo sapiens, UniProt P06241); assay: Inhibition of human full-length recombinant FYN using KVEKIGEGTYGVVYK as substrate measured after 40 mins in presence of [gamma-33P]-ATP by scintillation counting analysis
Summary of the method: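 Started with Mg/ATP; 40 min at room temperature. Stopped with 0.5% phosphoric acid, spotted onto P30 filtermat, washed, scintillation counted. Mean of ≥3 assays in triplicate.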

[10] = molecular target: Tyrosine-protein kinase Yes (Homo sapiens, UniProt P07947); assay: Inhibition of human full-length recombinant YES using poly(Glu, Tyr) 4:1 as substrate measured after 40 mins in presence of [gamma-33P]-ATP by scintillation counting analysis
Summary of the method: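 Started with Mg/ATP at room temperature; 40 min incubation. Stopped with 0.5% phosphoric acid, spotted onto Filtermat A, washed, scintillation counted. Mean of ≥3 assays in triplicate.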

[11] = organism: Homo sapiens; assay: Selectivity ratio of IC50 for recombinant human ITK (352 to 617 residues) to IC50 for inhibition of FAM-labeled peptide binding to full-length human N-terminal GST-tagged BTK (2 to 659 residues) expressed in baculovirus infected Sf21 insect cells
Summary of the method: (§1)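 Ratio of kinase IC50 to BTK IC50. BTK measured by off-chip mobility shift: compound preincubated 10 min with BTK in 50 mM HEPES pH 7.5, 0.01% Brij-35, then FAM-labelled peptide and ATP added, 28 °C. Stopped with EDTA buffer; percent conversion fitted for IC50. Each panel kinase assayed in triplicate.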

[12] = organism: Homo sapiens; assay: Selectivity ratio of IC50 for recombinant human N-terminal GST-fused TEC catalytic domain (359 to 631 residues) expressed in baculovirus expression system to IC50 for inhibition of FAM-labeled peptide binding to full-length human N-terminal GST-tagged BTK (2 to 659 residues) expressed in baculovirus infected Sf21 insect cells; summary of the method: as §1
[13] = organism: Homo sapiens; assay: Selectivity ratio of IC50 for recombinant mouse full-length BLK V421E mutant to IC50 for inhibition of FAM-labeled peptide binding to full-length human N-terminal GST-tagged BTK (2 to 659 residues) expressed in baculovirus infected Sf21 insect cells
Summary of the method: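 Ratio is BLK IC50 divided by BTK IC50. BLK: radiometric, 50 mM Tris pH 7.5, 0.1 mM EGTA, 0.1 mM Na3VO4, 0.1% mercaptoethanol, 0.1 mg/mL poly(Glu,Tyr) 4:1, 10 mM Mg acetate, [γ-33P]ATP, 40 min room temperature, phosphoric acid stop, filter-bound scintillation counting. BTK: off-chip mobility shift with FAM-peptide. Triplicates, ≥3 assays.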

[14] = organism: Homo sapiens; assay: Selectivity ratio of IC50 for recombinant full-length human SRC to IC50 for inhibition of FAM-labeled peptide binding to full-length human N-terminal GST-tagged BTK (2 to 659 residues) expressed in baculovirus infected Sf21 insect cells; summary of the method: as §1

T1 sequence (Q06187 whole entry): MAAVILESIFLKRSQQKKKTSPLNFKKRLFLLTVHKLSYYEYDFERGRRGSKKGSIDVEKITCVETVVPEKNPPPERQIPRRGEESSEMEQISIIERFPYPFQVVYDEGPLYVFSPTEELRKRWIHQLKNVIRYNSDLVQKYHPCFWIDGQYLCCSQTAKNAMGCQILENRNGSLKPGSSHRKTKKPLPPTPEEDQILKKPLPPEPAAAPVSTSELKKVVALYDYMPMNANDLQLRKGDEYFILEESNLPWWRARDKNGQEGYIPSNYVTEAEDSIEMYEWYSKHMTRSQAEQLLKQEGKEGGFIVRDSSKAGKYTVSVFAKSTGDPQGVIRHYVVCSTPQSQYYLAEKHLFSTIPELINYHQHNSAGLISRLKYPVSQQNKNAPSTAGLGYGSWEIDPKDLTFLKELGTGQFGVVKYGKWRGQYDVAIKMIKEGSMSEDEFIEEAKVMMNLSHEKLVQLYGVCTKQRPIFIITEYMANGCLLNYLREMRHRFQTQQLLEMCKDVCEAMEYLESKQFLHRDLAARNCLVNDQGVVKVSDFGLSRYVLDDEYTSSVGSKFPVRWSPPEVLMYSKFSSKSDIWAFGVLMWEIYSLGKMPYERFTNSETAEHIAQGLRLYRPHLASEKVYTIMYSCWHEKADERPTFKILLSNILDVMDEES
Sequence of Tyrosine-protein kinase Yes (P07947 whole entry): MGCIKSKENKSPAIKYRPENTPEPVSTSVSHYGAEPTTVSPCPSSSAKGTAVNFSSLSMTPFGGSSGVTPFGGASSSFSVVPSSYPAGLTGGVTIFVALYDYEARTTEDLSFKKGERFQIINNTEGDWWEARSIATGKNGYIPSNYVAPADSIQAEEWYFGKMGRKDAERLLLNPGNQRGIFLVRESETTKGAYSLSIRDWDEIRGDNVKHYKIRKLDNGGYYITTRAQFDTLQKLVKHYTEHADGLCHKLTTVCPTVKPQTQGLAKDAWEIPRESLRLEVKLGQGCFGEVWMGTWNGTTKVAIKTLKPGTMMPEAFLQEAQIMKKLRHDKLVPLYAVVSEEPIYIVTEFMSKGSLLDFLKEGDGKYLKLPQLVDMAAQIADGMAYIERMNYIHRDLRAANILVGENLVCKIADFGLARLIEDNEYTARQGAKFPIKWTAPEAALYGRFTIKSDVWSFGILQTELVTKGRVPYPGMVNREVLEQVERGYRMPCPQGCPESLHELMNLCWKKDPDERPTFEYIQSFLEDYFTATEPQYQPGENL
Sequence of Epidermal growth factor receptor (P00533 whole entry, the tested form may be a part): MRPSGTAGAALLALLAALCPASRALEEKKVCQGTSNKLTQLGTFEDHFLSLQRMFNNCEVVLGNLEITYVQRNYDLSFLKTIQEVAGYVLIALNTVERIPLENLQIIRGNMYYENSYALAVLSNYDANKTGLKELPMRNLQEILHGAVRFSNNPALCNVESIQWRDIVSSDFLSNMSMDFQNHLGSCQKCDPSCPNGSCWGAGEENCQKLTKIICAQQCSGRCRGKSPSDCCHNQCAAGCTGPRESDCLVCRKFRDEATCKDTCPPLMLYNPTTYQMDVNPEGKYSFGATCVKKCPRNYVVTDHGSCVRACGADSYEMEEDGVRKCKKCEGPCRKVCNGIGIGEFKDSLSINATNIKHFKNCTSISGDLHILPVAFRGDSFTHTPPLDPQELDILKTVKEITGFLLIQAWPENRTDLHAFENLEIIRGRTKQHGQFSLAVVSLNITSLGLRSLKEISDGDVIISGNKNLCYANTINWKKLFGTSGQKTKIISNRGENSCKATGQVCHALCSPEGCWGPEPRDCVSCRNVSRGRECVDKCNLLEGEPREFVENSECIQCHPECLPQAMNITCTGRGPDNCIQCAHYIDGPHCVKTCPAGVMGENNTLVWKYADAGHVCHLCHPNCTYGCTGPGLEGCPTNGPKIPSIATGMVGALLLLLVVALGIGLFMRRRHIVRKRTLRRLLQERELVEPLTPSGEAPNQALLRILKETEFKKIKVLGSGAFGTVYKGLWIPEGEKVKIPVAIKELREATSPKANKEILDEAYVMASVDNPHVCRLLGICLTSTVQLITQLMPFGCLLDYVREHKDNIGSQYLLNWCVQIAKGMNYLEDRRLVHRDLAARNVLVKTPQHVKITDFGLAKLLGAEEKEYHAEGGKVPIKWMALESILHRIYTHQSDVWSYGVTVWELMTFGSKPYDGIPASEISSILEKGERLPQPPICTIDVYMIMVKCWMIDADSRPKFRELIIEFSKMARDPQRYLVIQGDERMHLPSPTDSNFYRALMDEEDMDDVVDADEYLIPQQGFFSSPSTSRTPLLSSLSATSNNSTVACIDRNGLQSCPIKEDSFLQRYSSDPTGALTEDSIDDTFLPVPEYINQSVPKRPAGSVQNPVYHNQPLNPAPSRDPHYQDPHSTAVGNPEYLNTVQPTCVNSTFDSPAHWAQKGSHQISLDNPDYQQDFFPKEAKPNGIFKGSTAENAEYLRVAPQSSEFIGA
Sequence of Proto-oncogene tyrosine-protein kinase Src (P12931 2-536 limits assumed): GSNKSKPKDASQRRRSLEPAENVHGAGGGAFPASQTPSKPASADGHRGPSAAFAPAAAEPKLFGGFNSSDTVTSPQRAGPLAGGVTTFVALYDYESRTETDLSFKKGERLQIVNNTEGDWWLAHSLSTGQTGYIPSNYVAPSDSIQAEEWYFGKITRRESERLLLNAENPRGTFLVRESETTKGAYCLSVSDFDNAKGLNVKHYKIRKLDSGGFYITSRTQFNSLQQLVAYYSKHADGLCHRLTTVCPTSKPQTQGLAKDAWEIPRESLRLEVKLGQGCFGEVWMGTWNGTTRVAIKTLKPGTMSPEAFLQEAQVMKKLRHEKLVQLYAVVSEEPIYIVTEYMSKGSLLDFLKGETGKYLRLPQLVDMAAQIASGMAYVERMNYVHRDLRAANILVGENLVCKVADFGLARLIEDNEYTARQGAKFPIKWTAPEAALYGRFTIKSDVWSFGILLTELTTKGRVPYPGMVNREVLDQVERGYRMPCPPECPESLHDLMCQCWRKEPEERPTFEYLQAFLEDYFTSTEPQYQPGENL
Sequence of Tyrosine-protein kinase Fyn (P06241 whole entry): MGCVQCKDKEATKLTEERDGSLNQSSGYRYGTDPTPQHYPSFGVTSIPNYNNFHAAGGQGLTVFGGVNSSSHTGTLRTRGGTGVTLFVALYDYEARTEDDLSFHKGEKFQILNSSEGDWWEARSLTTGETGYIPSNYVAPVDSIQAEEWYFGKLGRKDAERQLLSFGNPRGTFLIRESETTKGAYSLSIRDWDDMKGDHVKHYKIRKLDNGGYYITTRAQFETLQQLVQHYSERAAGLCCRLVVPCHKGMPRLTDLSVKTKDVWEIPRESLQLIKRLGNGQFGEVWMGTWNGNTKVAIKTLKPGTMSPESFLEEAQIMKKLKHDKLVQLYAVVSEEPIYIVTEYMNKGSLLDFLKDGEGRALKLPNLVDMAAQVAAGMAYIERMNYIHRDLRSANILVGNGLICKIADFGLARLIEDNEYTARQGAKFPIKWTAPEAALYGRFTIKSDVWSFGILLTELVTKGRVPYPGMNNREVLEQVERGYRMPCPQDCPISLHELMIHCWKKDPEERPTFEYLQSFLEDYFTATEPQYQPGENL

## COc1cc2cn[nH]c2cc1-c1ccc(F)c2c(N)c(C(N)=O)cnc12
[1]
  EC50: 42.7 nM
[2]
  solubility kinetic at 24 h: 7.3 µg/mL (≈ 20.8 µM)
[3]
  IC50: 5.3 nM
[4]
  IC50: > 2000 nM
[5]
  IC50: 227 nM
[6]
  IC50: 307 nM
[7]
  IC50: 150 nM
[8]
  IC50: 903 nM
[9]
  IC50: 165 nM
[10]
  IC50: > 10000 nM
[11]
  Ratio IC50: 58
[12]
  Ratio IC50: 43
[13]
  Ratio IC50: 28
[14]
  Ratio IC50: 170
